Read-outs that look alike come from different tables or passages of the source. Positions of bridges follow the written chain, without caps; N, C: chain ends. Non-standard residues stand in square brackets, D forms with d. Residues, ends and D or L forms follow the SMILES beside them. hArg = N=C(N)NCCCC[C@H](N)C(=O)O; Mpa = O=C(O)CCS
Legend:
[1] = tested on: platelet adhesion/aggregation to collagen; assay: Platelet adhesion/aggregation to collagen; format: cell-based, human
[2] = biological target: T1, αIIbβ3 (Homo sapiens, UniProt P05106+P08514); assay: Platelet adhesion to immobilized fibrinogen screening assay; format: cell-based; settings: for inhibition of platelet adhesion to fibrinogen: mean ± SD, five experiments
T1 sequence (P08514 32-887 limits assumed): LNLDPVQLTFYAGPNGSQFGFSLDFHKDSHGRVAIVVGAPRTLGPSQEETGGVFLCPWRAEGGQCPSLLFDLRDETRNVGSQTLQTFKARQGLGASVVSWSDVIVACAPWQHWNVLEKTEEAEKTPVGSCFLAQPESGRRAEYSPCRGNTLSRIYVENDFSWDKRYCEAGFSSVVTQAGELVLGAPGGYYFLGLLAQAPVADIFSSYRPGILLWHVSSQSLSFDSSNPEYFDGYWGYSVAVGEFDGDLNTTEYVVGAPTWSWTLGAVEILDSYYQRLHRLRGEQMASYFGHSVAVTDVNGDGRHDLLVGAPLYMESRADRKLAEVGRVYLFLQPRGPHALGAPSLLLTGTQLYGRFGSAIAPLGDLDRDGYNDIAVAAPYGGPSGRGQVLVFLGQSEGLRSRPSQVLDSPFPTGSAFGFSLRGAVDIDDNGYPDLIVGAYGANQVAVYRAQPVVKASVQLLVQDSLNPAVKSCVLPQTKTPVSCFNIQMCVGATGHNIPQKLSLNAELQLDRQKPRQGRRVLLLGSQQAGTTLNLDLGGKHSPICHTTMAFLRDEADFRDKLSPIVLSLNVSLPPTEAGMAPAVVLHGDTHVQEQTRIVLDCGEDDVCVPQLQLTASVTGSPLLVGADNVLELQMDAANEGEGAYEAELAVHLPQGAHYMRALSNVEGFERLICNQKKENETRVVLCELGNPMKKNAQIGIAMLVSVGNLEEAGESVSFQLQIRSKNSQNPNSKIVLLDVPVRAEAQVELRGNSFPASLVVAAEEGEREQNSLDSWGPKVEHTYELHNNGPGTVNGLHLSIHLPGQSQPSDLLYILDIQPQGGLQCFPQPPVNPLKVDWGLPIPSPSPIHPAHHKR
T1 sequence (P08514 891-1039 partner limits assumed): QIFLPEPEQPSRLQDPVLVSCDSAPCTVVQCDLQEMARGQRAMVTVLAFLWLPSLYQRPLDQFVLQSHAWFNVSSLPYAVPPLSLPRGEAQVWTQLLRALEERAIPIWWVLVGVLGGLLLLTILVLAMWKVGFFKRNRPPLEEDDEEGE
T1 sequence (P05106 27-788): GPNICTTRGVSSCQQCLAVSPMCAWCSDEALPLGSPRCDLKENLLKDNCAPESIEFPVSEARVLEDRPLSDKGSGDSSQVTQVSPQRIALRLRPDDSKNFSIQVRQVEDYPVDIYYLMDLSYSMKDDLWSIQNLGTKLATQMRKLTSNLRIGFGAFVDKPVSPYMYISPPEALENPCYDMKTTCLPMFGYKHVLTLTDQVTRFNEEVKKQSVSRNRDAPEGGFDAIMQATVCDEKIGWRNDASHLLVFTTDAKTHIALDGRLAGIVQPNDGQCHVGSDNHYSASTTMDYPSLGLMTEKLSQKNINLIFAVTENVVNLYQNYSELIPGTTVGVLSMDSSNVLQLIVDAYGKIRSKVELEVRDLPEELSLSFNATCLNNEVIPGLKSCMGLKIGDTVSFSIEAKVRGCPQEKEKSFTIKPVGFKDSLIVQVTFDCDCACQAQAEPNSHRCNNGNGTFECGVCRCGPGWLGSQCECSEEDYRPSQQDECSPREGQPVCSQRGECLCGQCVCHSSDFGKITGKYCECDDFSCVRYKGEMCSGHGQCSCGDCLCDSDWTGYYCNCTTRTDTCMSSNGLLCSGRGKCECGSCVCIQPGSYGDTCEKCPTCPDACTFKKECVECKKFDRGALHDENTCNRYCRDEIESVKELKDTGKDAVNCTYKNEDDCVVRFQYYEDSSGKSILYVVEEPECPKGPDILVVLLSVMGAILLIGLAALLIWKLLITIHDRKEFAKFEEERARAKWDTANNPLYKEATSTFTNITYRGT

[3] = biological target: T1, αIIbβ3; assay: ADP-induced platelet aggregation of platelet-rich plasma; format: cell-based
[4] = tested on: mouse platelets; assay: ADP-induced mouse platelet aggregation; format: cell-based
[5] = tested on: rat platelets; assay: ADP-induced rat platelet aggregation; format: cell-based
[6] = biological target: αVβ3 (Homo sapiens, UniProt P05106+P06756); assay: αVβ3-mediated HEK293 cell adhesion to vitronectin; format: cell-based
[7] = biological target: T1, αIIbβ3; assay: αIIbβ3-mediated HEK293 cell adhesion to fibrinogen; format: cell-based; settings: 100 μM; n = 4
[8] = biological target: αIIbβ3 ligand-induced binding sites (Homo sapiens, UniProt P05106+P08514); assay: Induction of ligand-induced binding site; format: cell-based; settings: for PMI-1 binding to platelets, % of amount bound in the presence of eptifibatide: αIIb LIBS mAb PMI-1, untreated 46 ± 5%; for PMI-1 binding to platelets, % of amount bound in the presence of eptifibatide / LIBS1 binding to platelets, % of amount bound in the presence of eptifibatide: eptifibatide = 100%; for AP5 binding to platelets, % of amount bound in the presence of eptifibatide: β3 LIBS mAb AP5, eptifibatide 10 μM = 100%, untreated 7 ± 3%; for LIBS1 binding to platelets, % of amount bound in the presence of eptifibatide: β3 LIBS mAb LIBS1, after 30 min, untreated 22 ± 3%
Summary of the method: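 Flow-based binding of LIBS mAbs to platelets: AP5 (β3 PSI domain), LIBS1 (β3 distal leg) and PMI-1 (αIIb). Net normalized fluorescence was expressed relative to platelets treated with eptifibatide, set as 100%. For AP5 the reference was eptifibatide 10 µM, 30 min at 22°C. Replicates: n=5 for AP5, n=4 for PMI-1.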

[9] = tested on: normal human platelets; assay: Recruitment of αIIbβ3-dependent patient IgG to drug-pretreated platelets; format: cell-based; settings: for recruitment of patient IgG to platelets: all 5 tirofiban samples and 13 of 15 eptifibatide samples
Summary of the method: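 Normal platelets were pretreated with test compound, then exposed to sera from patients with tirofiban- (5) or eptifibatide-induced (15) thrombocytopenia. Platelet-bound patient IgG was read as median MFI. Signals were compared with untreated control platelets and with eptifibatide-treated platelets.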

[10] = biological target: purified αIIbβ3 (Homo sapiens, UniProt P05106+P08514); assay: Negative stain EM of αIIbβ3 nanodiscs
[11] = biological target: T2, αIIbβ3 headpiece (Homo sapiens, UniProt P05106+P08514); assay: Gel filtration of soluble αIIbβ3 headpiece; settings: for reduction in αIIbβ3 headpiece elution volume: Superdex 200
Target sequence in this assay (P08514 32-652 limits assumed): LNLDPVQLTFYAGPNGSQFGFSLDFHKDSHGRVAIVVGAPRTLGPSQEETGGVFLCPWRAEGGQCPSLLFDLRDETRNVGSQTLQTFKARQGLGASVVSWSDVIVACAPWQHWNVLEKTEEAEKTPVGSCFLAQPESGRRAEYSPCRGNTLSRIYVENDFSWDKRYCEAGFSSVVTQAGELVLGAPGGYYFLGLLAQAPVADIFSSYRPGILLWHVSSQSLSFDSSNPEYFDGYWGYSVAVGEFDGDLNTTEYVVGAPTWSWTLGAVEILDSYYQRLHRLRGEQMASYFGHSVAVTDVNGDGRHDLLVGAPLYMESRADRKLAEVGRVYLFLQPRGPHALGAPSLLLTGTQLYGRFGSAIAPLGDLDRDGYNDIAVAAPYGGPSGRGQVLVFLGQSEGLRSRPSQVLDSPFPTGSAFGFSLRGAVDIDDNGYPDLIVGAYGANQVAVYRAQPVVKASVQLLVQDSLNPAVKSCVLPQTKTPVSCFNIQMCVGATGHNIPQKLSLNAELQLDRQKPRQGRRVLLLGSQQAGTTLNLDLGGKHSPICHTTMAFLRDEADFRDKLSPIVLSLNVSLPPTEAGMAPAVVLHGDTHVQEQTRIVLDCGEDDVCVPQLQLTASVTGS
Target sequence in this assay (P05106 27-498 limits assumed): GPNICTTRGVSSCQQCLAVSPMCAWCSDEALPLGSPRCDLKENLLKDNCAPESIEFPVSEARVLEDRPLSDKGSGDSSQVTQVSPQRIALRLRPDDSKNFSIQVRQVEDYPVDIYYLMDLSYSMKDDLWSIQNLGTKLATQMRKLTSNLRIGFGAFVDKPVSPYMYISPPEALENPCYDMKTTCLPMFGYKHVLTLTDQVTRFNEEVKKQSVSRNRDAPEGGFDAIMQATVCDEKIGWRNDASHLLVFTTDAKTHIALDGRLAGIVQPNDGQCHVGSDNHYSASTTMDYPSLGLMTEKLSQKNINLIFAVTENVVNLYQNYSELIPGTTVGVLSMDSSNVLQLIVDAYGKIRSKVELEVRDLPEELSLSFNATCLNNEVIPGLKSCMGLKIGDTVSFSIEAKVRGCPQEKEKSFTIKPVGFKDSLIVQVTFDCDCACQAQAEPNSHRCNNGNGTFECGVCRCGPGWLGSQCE

[12] = biological target: T2, αIIbβ3 headpiece; assay: Dynamic light scattering of soluble αIIbβ3 headpiece
Target sequence in this assay (P08514 32-652 limits assumed): as the sequence (P08514 32-652 limits assumed) above
Target sequence in this assay (P05106 27-498 limits assumed): as the sequence (P05106 27-498 limits assumed) above

[13] = biological target: platelet αIIbβ3 (Homo sapiens, UniProt P05106+P08514); assay: Priming assay: induction of fluorescent fibrinogen binding to platelets; format: cell-based; settings: for incremental fibrinogen binding: one experiment
Chain of platelet αIIbβ3 (P08514 32-887 limits assumed): as the sequence (P08514 32-887 limits assumed) above
Chain of platelet αIIbβ3 (P08514 891-1039 partner limits assumed): as the sequence (P08514 891-1039 partner limits assumed) above
Chain of platelet αIIbβ3 (P05106 27-788): as the sequence (P05106 27-788) above

[14] = tested on: recombinant human αIIbβ3; format: cell-based; settings: going from 1 to 50 mM Mg2+
Summary of the method: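 CHO-K cells stably expressing human αIIbβ3 were preincubated ±test compound for 30 min at each Mg²⁺ level (1 to 50 mM) plus 1 mM Ca²⁺. They were then exposed to PAC-1 (5 µg/ml) with activating mAb PT25-2 (5 µg/ml) for 30 min at 25°C, stained with PE anti-mouse IgM on ice for 30 min, and analysed by flow cytometry. Read-out was % MFI with vs without drug (n=3); IC50 was compared across Mg²⁺ levels.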

[15] = biological target: T1, αIIbβ3; assay: Platelet adhesion to fibrinogen at different Mg2+ concentrations; format: cell-based; settings: for IC50: IC50, platelet adhesion to fibrinogen, 1 mM Ca2+, mean ± SD, three experiments
[16] = biological target: T1, αIIbβ3; assay: Platelet aggregation induced by thrombin receptor–activating peptide; format: cell-based; settings: 20 mM vs 1 mM Mg2+
[17] = tested on: αIIbβ3; settings: 25.6 mg/kg; cited from earlier work
[18] = biological target: hαIIb/mβ3 (UniProt O54890+P08514); assay: Aggregation of platelets from a mouse expressing human αIIb and mouse β3; format: cell-based
[19] = pKa by titration in water; format: physicochemical
[20] = biological target: T2, αIIbβ3 headpiece; assay: X-ray crystallography of RUC-2–αIIbβ3 headpiece complex; settings: determined by x-ray crystallography, PDB code 3T3M
[21] = 100 μM, first reactive eptifibatide-patient serum
[22] = read-out: inhibition of platelet adhesion to fibrinogen

Molecule: 10E5: anti-αIIbβ3 (αIIbβ3-specific) mAb
- inhibition of platelet adhesion/aggregation to collagen ([1]; mAb, concentration not given): ~ 30%

Molecule: CCc1nn2c(=O)cc(N3CCNCC3)nc2s1 [RUC-1, reference compound]
- inhibition of platelet adhesion to fibrinogen ([2]; 10 μM): 22 ± 8%
- inhibition of platelet adhesion to fibrinogen ([2]; 30 μM): 38 ± 10%
- inhibition of platelet adhesion to fibrinogen ([2]; 100 μM): 70 ± 15%
- inhibition of human platelet aggregation ([3]; 100 μM): nearly completely inhibited
- IC50 ([3]; read-out: IC50, ADP-induced platelet aggregation, citrated PRP, ADP 5 μM, initial slope): 9.7 ± 1 µM
- inhibition of mouse platelet aggregation induced by ADP ([4]; 100 μM): did not inhibit
- inhibition of rat platelet aggregation induced by ADP ([5]; 100 μM): did not inhibit
- inhibition of adhesion of HEK293 cells expressing αVβ3 to vitronectin ([6]; 100 μM, n = 4): 5 ± 7%
- inhibition of adhesion of HEK293 cells expressing αIIbβ3 to fibrinogen [7]: 55 ± 5%
- PMI-1 binding to platelets, % of amount bound in the presence of eptifibatide [8]: 73 ± 9%
- AP5 binding to platelets, % of amount bound in the presence of eptifibatide [8]: 10 ± 4%
- LIBS1 binding to platelets, % of amount bound in the presence of eptifibatide [8]: 18 ± 2%
- recruitment of patient IgG to platelets ([9]; 100 μM): Neither RUC-1 nor RUC-2 induced recruitment of patient IgG
- MFI increase as % of value with eptifibatide-treated platelets [9, 21]: 13%
- median MFI relative to control platelets [9, 21]: 6.8 times
- recognition of pretreated platelets by patient serum ([9]; 100 μM, second reactive eptifibatide-patient serum): but not RUC-1
- shift of NIL value distribution of αIIbβ3 nanodiscs ([10]; up to 100 μM, P = 0.23): neither RUC-1 at concentrations up to 100 μM nor RUC-2 at concentrations up to 10 μM produced a significant shift
- increase in Stokes radius, gel filtration ([11]; 500 μM (near-saturating)): little or no increases
- reduction in αIIbβ3 headpiece elution volume ([11]; 500 μM (near-saturating)): 0.03 mL
- increase in Stokes radius, DLS ([12]; 500 μM (near-saturating)): 0.08 nm
- incremental fibrinogen binding ([13]; 100 μM): 2%
- increase of IC50 for PAC-1 binding [14]: ~ 6%
- increase in IC50 at higher Mg2+ concentrations, platelet adhesion to fibrinogen ([15]; compared with RUC-2): Neither RUC-1 nor tirofiban showed a comparable increase in IC50
- inhibitory effect on SFLLRN-induced platelet aggregation ([16]; 100 μM): much less evident
- antithrombotic effects in murine models in large and small blood vessels [17]: has antithrombotic effects

Molecule: NCC(=O)Nc1cccc(-c2nn3c(=O)cc(N4CCNCC4)nc3s2)c1 [RUC-2, 2-amino-N-(3-(5-oxo-7-(piperazin-1-yl)-5H-[1,3,4]thiadiazolo[3,2-a]pyrimidin-2-yl)phenyl)acetamide]
- αIIbβ3-dependent platelet adhesion to fibrinogen in a screening assay [2]: RUC-2 inhibited αIIbβ3-dependent platelet adhesion to fibrinogen in a screening assay and αIIbβ3-dependent platelet aggregation. It was found to bind to the target via x-ray crystallography (PDB code 3T3M).
- inhibition at 10 µM [2, 22]: 66 ± 10%
- inhibition at 30 µM [2, 22]: 80 ± 13%
- inhibition at 100 µM [2, 22]: 83 ± 7%
- IC50 [3]: 0.22 µM
- αIIbβ3-dependent platelet aggregation [3]: RUC-2 inhibited αIIbβ3-dependent platelet adhesion to fibrinogen in a screening assay and αIIbβ3-dependent platelet aggregation. It was found to bind to the target via x-ray crystallography (PDB code 3T3M).
- inhibition of human platelet aggregation ([3]; 1 μM): nearly completely inhibited
- inhibition of mouse platelet aggregation induced by ADP ([4]; 1 μM): did not inhibit
- inhibition of rat platelet aggregation induced by ADP ([5]; 1 μM): did not inhibit
- inhibition of aggregation of hαIIb/mβ3 mouse platelets [18]: essentially completely inhibited
- inhibition of platelet adhesion/aggregation to collagen ([1]; 1 to 100 μM): ~ 30%
- further inhibition of adhesion/aggregation to collagen ([1]; RUC-2 combined with anti-αIIbβ3 antibody 10E5): did not further inhibit
- platelet adhesion to collagen, microscopic analysis ([1]; decreased recruitment of additional platelets to adherent platelets): did not decrease platelet adhesion to collagen
- effect on αVβ3-mediated cell adhesion to vitronectin [6]: RUC-2 had minimal effect on αVβ3-mediated cell adhesion to vitronectin.
- PMI-1 binding to platelets, % of amount bound in the presence of eptifibatide [8]: 82 ± 13%
- AP5 binding to platelets, % of amount bound in the presence of eptifibatide [8]: 18 ± 5%
- LIBS1 binding to platelets, % of amount bound in the presence of eptifibatide [8]: 21 ± 3%
- recruitment of patient IgG to platelets ([9]; 3.9 μM): Neither RUC-1 nor RUC-2 induced recruitment of patient IgG
- MFI increase as % of value with eptifibatide-treated platelets ([9]; 3.9 μM, first reactive eptifibatide-patient serum): 8%
- increase in Stokes radius, gel filtration ([11]; 100 μM (near-saturating)): little or no increases
- reduction in αIIbβ3 headpiece elution volume ([11]; 100 μM (near-saturating)): 0.07 mL
- increase in Stokes radius, DLS ([12]; 100 μM (near-saturating)): 0.16 nm
- incremental fibrinogen binding ([13]; 1 μM): did not produce any incremental binding
- fibrinogen binding to platelets (priming) ([13]; 5 μM): did not increase the fibrinogen binding
- reduction in affinity (PAC-1 binding) [14]: ~75%
- increase of IC50 for PAC-1 binding ([14]; 1 mM Ca2+, activating mAb PT25-2): ~ 3.9 fold
- IC50 ([15]; 1 mM Mg2+): 0.29 ± 0.1 µM
- IC50 ([15]; 20 mM Mg2+): 0.91 ± 0.21 µM
- IC50 ([15]; 50 mM Mg2+): 1.3 ± 0.35 µM
- decrease in affinity, platelet adhesion to fibrinogen ([15]; going from 1 to 50 mM Mg2+): ~ 80%
- increase in IC50, platelet adhesion to fibrinogen ([15]; going from 1 to 50 mM Mg2+): ~ 4.5 fold
- inhibitory effect on SFLLRN-induced platelet aggregation ([16]; 1 μM): clearly attenuated
- pKa ([19]; pKa 1 (primary amine)): 6.41
- pKa ([19]; pKa 2 (piperazine nitrogen)): 8.08
- mechanism of inhibition [20]: Orthosteric inhibition at the RGD binding domain as determined by x-ray crystallography

Molecule: N=C(N)NCCCC[C@@H]1NC(=O)CCSSC[C@@H](C(N)=O)NC(=O)[C@@H]2CCCN2C(=O)[C@H](Cc2c[nH]c3ccccc23)NC(=O)[C@H](CC(=O)O)NC(=O)CNC1=O [eptifibatide] ([Mpa][hArg]GDWPC-NH2; disulfide 1-7 (inferred))
- shift of NIL value distribution of αIIbβ3 nanodiscs ([10]; dose-dependent, P < 0.001): shifted the distribution in a dose-dependent manner
- incremental fibrinogen binding ([13]; 1 μM): 34%

Molecule: CCCCS(=O)(=O)N[C@@H](Cc1ccc(OCCCCC2CCNCC2)cc1)C(=O)O [tirofiban]
- inhibition at 10 µM [2, 22]: 87 ± 9%
- recruitment of patient IgG ([9]; the two eptifibatide-treated patient samples reactive with RUC compounds): able to recruit patient IgG
- increase in Stokes radius, gel filtration ([11]; 56 μM (near-saturating)): 0.4 nm
- reduction in αIIbβ3 headpiece elution volume ([11]; 56 μM (near-saturating)): 0.38 mL
- increase in Stokes radius, DLS ([12]; 56 μM (near-saturating)): 0.45 nm
- incremental fibrinogen binding ([13]; 0.5 μM): 17%
- change of IC50 for PAC-1 binding [14]: completely unchanged

Molecule: RGDS
- incremental fibrinogen binding ([13]; 100 μM): 36%

Source: article PMC3390238 (Science Translational Medicine, 2012)
